From ChEMBL document CHEMBL4513216, “Probing the Open Global Health Chemical Diversity Library for Multistage-Active Starting Points for Next-Generation Antimalarials” (ACS Infect Dis, 2020)

Assay: Toxicity liver stage against HepG2, at 10uM
Format: cell-based
Design: test concentration 10 uM, cell line HepG2-A16-CD81EGFP
Conditions: human, HepG2-A16-CD81EGFP cells; read-out: INHIBITION
In short: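 Uninfected HepG2-A16-CD81EGFP cells, 3 × 10^3 per well, 1536-well, plated on prespotted compound at 10 μM final, parasite-free screening media added to match infected plates; puromycin 10 μM positive, DMSO 0.5% negative; run in parallel with 48 h PbLuc assay at 37 °C, 5% CO2; viability by CellTiter-Glo luminescence, normalized to controls.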

| SMILES | cytotoxicity at 10 µM [%] |
| --- | --- |
| CC(C)(C)n1ncc2c(=O)n(CC(=O)NCc3ccccc3)cnc21 | 42 |
| Fc1ccc(Sc2ccccc2CNC2=NCCN2)cc1 | 18.9 |
| CCS(=O)(=O)N1CCc2ccc(NC(=O)Nc3cccc(C)c3)cc21 | 42.3 |
| CCc1ccc(S(=O)(=O)NCC2CCN(c3cnccn3)CC2)s1 | 7.69 |
| Cn1nc(N2CCCC(C(=O)Nc3nc4ccccc4s3)C2)ccc1=O (stereo not given) | 27.6 |
| CC(C)(C)NC(=O)N1CCC(Oc2ccc(C(F)(F)F)cn2)CC1 | 6.91 |
| CC(C)Nc1nc2c(c(NC3CC3)n1)CN(C(=O)Cc1ccsc1)CC2 | 10.4 |
| Cc1cnc(NC2CCc3c(ccc(=O)n3CC3CC3)C2)nc1 (stereo not given) | -137 |
| COCCN1C[C@H]2CCN(c3ncccn3)CC[C@H]2S1(=O)=O | -2.2 |
| CC(C)c1ccc(NC(=O)Cn2cc(I)cn2)cc1 | 2.77 |
| O=C(Nc1ccc(Cl)cn1)c1nn(C2CCS(=O)(=O)C2)c2c1CCCC2 (stereo not given) | 1.61 |
| CC(Cn1cc(Br)cn1)C(=O)Nc1ccc(Br)cn1 (stereo not given) | 73.3 |
| Cc1ccc(NC(C)(C)c2nnnn2-c2ccc(Cl)cc2)c(C)c1 | 55.4 |
| CC(C)c1ccc(OCn2ccc(C(=O)N3CCCC3)n2)cc1 | 12.7 |
| Cc1ccc(-c2noc(C3CCN3C(=O)c3cc[nH]n3)n2)s1 (stereo not given) | 8.47 |
| CC(C)CNc1cc(-c2c[nH]nc2C2CCN(C(=O)C3CC3)C2)ccn1 (stereo not given) | 83.8 |
| Cc1cc(Cc2cccc(C(F)(F)F)c2)cc(C2CCCNC2)n1 (stereo not given) | -2.34 |
| Cc1cc(CN2CCc3nc(-c4ccncc4)nc(O)c3CC2)c(C)s1 | 3.27 |
| CCn1ccc(-c2cc(NCCCOc3ccccc3C)nc(C)n2)n1 | -5.28 |
| CCc1c(C)nc2cc(C3CCN(CCc4ccccc4)C3)nn2c1O (stereo not given) | -20.1 |
| CNc1cccc(C2CCCN(C(=O)Cc3ccccc3)C2)n1 (stereo not given) | -6.5 |
| CN(C)S(=O)(=O)N1CCCC(c2cccc(Cc3ccc(Cl)cc3)n2)C1 (stereo not given) | 56 |

| SMILES | cytotoxicity at 10 µM [%] |
| --- | --- |
| CC(C)c1nc2n(n1)CC(Nc1ncnc3ccccc13)CC2 (stereo not given) | -0.95 |
| O=C1NCCCCC1SCc1coc(-c2ccc(F)cc2)n1 (stereo not given) | 47.5 |
| Cc1cnn(C2CN(C(C)c3nc(-c4ccccc4)no3)C2)c1 (stereo not given) | -2.21 |
| Cc1ccc(OCCCC(=O)Nc2nonc2C)cc1C | 7.03 |
| CC(Cc1ccco1)NC(=O)NCc1ncnn1C (stereo not given) | 2.02 |
| CC1CCN(C(=O)CSCCN2CCOCC2)CC1 | 1.89 |
| Clc1cccc(C(NCc2ncc[nH]2)c2ccccn2)c1 (stereo not given) | 0.863 |
| CC(C)(C)n1ncc(NCC(O)c2ccccc2C(F)(F)F)c(Cl)c1=O (stereo not given) | 53.6 |
| COCC(O)CN(C)c1cc(C(F)(F)F)nc(-c2cccnc2)n1 (stereo not given) | 7.02 |
| NC(=O)c1ccc(N2CCN(Cc3ccc(F)cc3Cl)CC2)nn1 | 62.6 |
| CCN1CC(CN(C)c2cc(C)nc(N)n2)Oc2ccccc21 (stereo not given) | 38.8 |
| N#Cc1c(Cl)nsc1NCc1cccnc1OC1CCCC1 | 27.1 |
| CCn1nc(C)cc1C(=O)OCCNc1ncnc2ccccc12 | 61.8 |
| CC(C)C(C)(C#N)NC(=O)CN1CCCN(Cc2ccccc2F)CC1 (stereo not given) | -5.84 |
| Cc1ccc(S(=O)(=O)N2CCN(CCCn3ccnc3)CC2)cc1 | -13.5 |
| NC(=O)c1ccc(N2CCCCC2)c(NC(=O)c2cc(Br)ccc2Cl)c1 | 59.6 |
| COC(=O)C(C)(C)NC(=O)C1CC(=O)N(C2CC2)C1 (stereo not given) | -139 |
| CC(C)c1ccc(C(CN)N2CCc3sccc3C2)cc1 (stereo not given) | 1.66 |
| COc1ccc(C(=O)NCCCOC(C)c2ccccc2)c(OC)c1 (stereo not given) | -17.3 |
| Cc1cnn(-c2cccc(N3CCN(c4cc(C)nc(C)n4)CC3)n2)c1 | 7.82 |
| COCCN(C)c1ccc(NCc2ccsc2)nc1 | -5.2 |
| O=C(C[S+]([O-])Cc1ccc(F)cc1)N1CCc2sccc2C1 (stereo not given) | -3.86 |

| SMILES | cytotoxicity at 10 µM [%] |
| --- | --- |
| COc1cc(CNc2nncs2)cc(OC)c1OC | 18.7 |
| COc1ccccc1C1(CNc2snc(Cl)c2C#N)CCCC1 | 31.6 |
| NC(=O)c1nc2c(s1)CCN(C(=O)Nc1cccc(Cl)c1)CC2 | 6.64 |
| O=C1N(Cc2ccc(F)c(F)c2)CCCC12CCN(C1CCCCC1)C2 (stereo not given) | -0.268 |
| Cc1nc(C)c(CCN2CCC(Oc3ccccc3F)CC2)s1 | 42.9 |
| CCCc1nc(C(=O)NCCN2CCC(c3ccccc3C)C2)cs1 (stereo not given) | -37.9 |
| CCNc1ncc(C(=O)NC2CCc3ccccc3C2)cn1 (stereo not given) | 82.6 |
| COc1cccc(OCC2CCCN(C(=O)CCn3ccnc3)C2)c1 (stereo not given) | -19.8 |
| CCc1cc(N2CCN(c3ccc(Cl)cn3)CC2)n2nccc2n1 | 23.1 |
| CC(C)c1ccc(CN2C(=O)C3(CCNCC3)Nc3ccccc32)cc1 | -9.81 |
| N#Cc1cccnc1N1CCCC(CO)(Cc2ccc(F)cc2)C1 (stereo not given) | 3.3 |
| COc1cccc(CCC2CCCN(C(=O)c3cnccn3)C2)c1 (stereo not given) | 13.7 |
| CN(C)CCNc1ccc(-c2nc(-c3ccccc3F)no2)cn1 | 9.34 |
| CC(C)[C@H](C)NC1CCN(c2ccc(-c3cscn3)cc2)CC1 | -50.8 |
| Cc1ccccc1-c1noc(-c2ccc(N(C)C3CCOCC3)nc2)n1 | 2.65 |
| CC(=O)N1CCN(Cc2cccc3c2sc2ccccc23)CC(O)C1 (stereo not given) | -12.9 |
| Cc1nn2cc(CCNC(=O)c3cc(C(C)C)nn3C)nc2s1 | 34.9 |
| Cc1nc(N2CCC3(CCCN(CC4CC4)C3=O)C2)c2sccc2n1 (stereo not given) | 42 |
| CCCOc1ccccc1CCCNc1ncnc2oc(C)nc12 | 22.4 |
| COCC1(Nc2nc(C)nc3c2cnn3C)CCCC1 | 37.4 |
| Cc1cc(C2CCC2)nc(N2CCN(Cc3nccn3C)CC2)n1 | -6.86 |
| CC(C)Cc1nc(CN2CCc3onc(-c4cccc(F)c4)c3C2)no1 | 2.3 |

| SMILES | cytotoxicity at 10 µM [%] |
| --- | --- |
| CC(C)Oc1ccc(CN2CCCC(N3CCOCC3)C2)cc1CO (stereo not given) | 1.48 |
| CSC(C)Cc1c(-c2ccccc2)ncn1CCCNc1cccnc1 (stereo not given) | 15.1 |
| Cc1nonc1CN(C)c1nc(-c2cccnc2)nc2c1CCNC2 | 4.05 |
| Cc1nc(NCCc2noc(C3CCCO3)n2)c2sccc2n1 (stereo not given) | 53.6 |
| CNc1nc(C)cc(NC2CCCN(C3Cc4ccccc4C3)C2)n1 (stereo not given) | 12.5 |
| Clc1cccc(C2CCN(c3ncnc4c3CCNC4)C2)c1 (stereo not given) | 50 |
| CCc1cc(N(C)Cc2cc[nH]n2)n2nc(C)c(C)c2n1 | 24 |
| Cc1nc(CCN2CCC(Oc3ccccc3F)CC2)c(C)s1 | 7.08 |
| CCCN1CCC(NC(=O)c2csc(C)c2-c2ccccc2)CC1 | -133 |
| Cc1ccc2c(c1)c(CNC(=O)C1CC(=O)N(CCN(C)C)C1)nn2C (stereo not given) | 1.66 |
| CN(C)c1nc2c(c(N3CCC4(CC3)CNC(=O)C4)n1)CCCC2 | 0.995 |
| CCCn1cc(-c2ccnc(NC3CCc4ccccc43)n2)c(C)n1 (stereo not given) | 10.1 |
| Cc1cc(C(=O)N2CCOC(c3ccc(Cl)c(Cl)c3)C2)[nH]n1 (stereo not given) | 4.55 |
| Cc1ccccc1N1CCCN(c2ccncn2)CC1 | 24.9 |
| Cc1csc2ncnc(N3CCC(Cn4cc(C(C)(C)N)nn4)CC3)c12 | 25.5 |
| Nc1nc(CCC(=O)N2CCOC(CC3CCCCC3)C2)cs1 (stereo not given) | -9.18 |
| CN(C)S(=O)(=O)N1CCCC(c2cccc(Cc3ccccc3)n2)C1 (stereo not given) | 20.5 |
| CCS(=O)(=O)N1CCC(NC(=O)c2cc3ccccc3cc2O)CC1 | -2.1 |
| Cn1cc(NS(=O)(=O)c2ccc3c(c2)CCCC3)ccc1=O | 40.7 |
| COC(=O)c1ccc(N2CCN(C(=O)c3cccnc3)C(C)C2)cc1 (stereo not given) | 4.54 |
| COc1ccc(C2=CCN(C(=O)CN(CC(N)=O)C(C)C)CC2)cc1 | 23.3 |
| CCc1nc(CN2CCCN(c3nn4cc(C)nc4s3)CC2)no1 | -14.7 |

| SMILES | cytotoxicity at 10 µM [%] |
| --- | --- |
| Cc1cc(C)c(CNC(=O)N2CCCC2c2cc(C)on2)c(=O)[nH]1 (stereo not given) | 1.1 |
| CC(NC(=O)NCc1cc(Br)cs1)c1ccccn1 (stereo not given) | -17.6 |
| O=C(NCC(=O)N1CCCc2ccccc21)c1c(O)cc(F)cc1F | 28.6 |
| COc1cccc(CN2CCN(c3ccc4nncn4n3)C(C)C2)c1 (stereo not given) | 38.3 |
| Cc1noc(NC(=O)c2ccc(Br)s2)n1 | -1.35 |
| Cc1cc(CN2CCN(C(c3ccccc3)c3ccccc3)CC2)no1 | -6.56 |
| CN(C)c1ccc(CN(CCCn2ccnc2)Cc2c[nH]cn2)cc1 | -1.34 |
| Cc1cccc(Nc2cc(C3CCCN(CC(N)=O)C3)ccn2)n1 (stereo not given) | 12.3 |
| Fc1cccc(O[C@@H]2C[C@H]3CN(Cc4ccccn4)CCN3C2)c1 | -154 |
| c1cnc(N2CCC3(CCCN(Cc4ccncc4)C3)CC2)nc1 | -91.6 |
| CC(C)NC1CCc2[nH]c(=O)ccc2C1 (stereo not given) | 3.64 |
| Cc1csc(CN2CC[C@H]3O[C@H](C(=O)Nc4cccnc4)CC[C@H]32)n1 | -47.1 |
| O=C(c1ccsc1)N1C[C@@H]2OCCN(CCN3CCCC3)[C@@H]2C1 | -73.7 |
| Cc1ccc(O[C@@H]2C[C@H]3CN(C(=O)Cc4ccccn4)CCN3C2)cc1 | -59 |
| CCCN1CCC(c2nc3ccc(-c4cccc(OC)c4)cn3n2)CC1 | -113 |
| Fc1cccc(CN2CCOC3(COCCN(CC4CC4)C3)C2)c1 (stereo not given) | -111 |
| c1ccc(OC2COC3(CCN(Cc4ccccn4)CC3)C2)cc1 (stereo not given) | -69.2 |
| CCc1ccc(CN2C[C@@H]3OCCN(c4ccnc(N(C)C)n4)[C@@H]3C2)o1 | 61.8 |
| COCCO[C@H]1CCN(c2cc(OC)ncn2)[C@H]1Cc1cccnc1 | -140 |
| CN1CCC(c2nnc3ccc(C(=O)N4CCCCC4)cn23)C1 (stereo not given) | -167 |
| Cc1cccc(COc2ccc(C(C)N)cc2)c1 (stereo not given) | -1.79 |
| CN(C)C(=O)N1CC2(CCNCC2)c2cc(Cl)ccc21 | -69.8 |
